# Data as given in ChEMBL document CHEMBL1126108, “Quisqualic acid analogues: synthesis of beta-heterocyclic 2-aminopropanoic acid derivatives and their activity at a novel quisqualate-sensitized site” (J Med Chem, 1992).
# Organism: Rattus norvegicus
# Assay: Inhibitory concentration against evoked synaptic field potential of CA1 neurons in absence of quisqualic acid from rat hippocampus
# Format: functional
# Settings: not given
# Method in brief: (§1)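 Transverse 500-µm hippocampal slices from 30–100-day-old male Sprague-Dawley rats, submerged in oxygenated medium at 34 °C. Field potentials evoked by stimulating the Schaffer collaterals. Compound started at a subthreshold level and doubled every 4 min until the response fell >70% or exceeded 10 mM. IC50 was interpolated from fractional peak amplitude versus log concentration. Sequence included a 16 µM L-quisqualate exposure between tests.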
row,IC50 [µM],Structure (SMILES)
1,> 10000,N[C@@H](CC1CC(=O)NC1=O)C(=O)O (stereo in doubt; 5a)
2,9200,N[C@@H](CC1CC(=O)NC1=O)C(=O)O (stereo in doubt; 5b)

# Same assay, conditions: Rattus norvegicus
row,Structure (SMILES),IC50 [µM]
1,N[C@H](CCP(=O)(O)O)C(=O)O,2600
2,CN1C(=O)C=C(C[C@H](N)C(=O)O)C1=O,95
3,N[C@H](Cn1oc(=O)[nH]c1=O)C(=O)O,78
4,N[C@@H](CCP(=O)(O)O)C(=O)O,1800
5,N[C@@H](CC1=CC(=O)NC1=O)C(=O)O,21
6,NC(CN1CC(=O)NC1=O)C(=O)O (configuration not stated),1.4
7,N[C@@H](Cn1oc(=O)[nH]c1=O)C(=O)O [QUISQUALATE],3.9

# Organism: Rattus norvegicus
# Assay: Inhibitory concentration against evoked synaptic field potential of CA1 neurons in presence of 16 uM quisqualic acid from rat hippocampus
# Format: functional
# Settings: not given
# Method in brief: as §1
row,IC50 [µM],Structure (SMILES)
1,> 10000,N[C@@H](CC1CC(=O)NC1=O)C(=O)O (stereo in doubt; 5a)
2,6800,N[C@@H](CC1CC(=O)NC1=O)C(=O)O (stereo in doubt; 5b)

# Same assay, conditions: Rattus norvegicus
row,Structure (SMILES),IC50 [µM]
1,N[C@H](CCP(=O)(O)O)C(=O)O,152
2,CN1C(=O)C=C(C[C@H](N)C(=O)O)C1=O,6.8
3,N[C@H](Cn1oc(=O)[nH]c1=O)C(=O)O,10
4,N[C@@H](CCP(=O)(O)O)C(=O)O,55
5,N[C@@H](CC1=CC(=O)NC1=O)C(=O)O,9.5
6,NC(CN1CC(=O)NC1=O)C(=O)O (configuration not stated),0.8
7,N[C@@H](Cn1oc(=O)[nH]c1=O)C(=O)O [QUISQUALATE],2.9

# Organism: Rattus norvegicus
# Assay: Sensitization effect was determined
# Format: functional
# Settings: not given
row,Structure (SMILES),Sensitisation
1,N[C@H](CCP(=O)(O)O)C(=O)O,17
2,CN1C(=O)C=C(C[C@H](N)C(=O)O)C1=O,14
3,N[C@H](Cn1oc(=O)[nH]c1=O)C(=O)O,7.5
4,N[C@@H](CCP(=O)(O)O)C(=O)O,33
5,N[C@@H](CC1=CC(=O)NC1=O)C(=O)O,2.2
6,N[C@@H](CC1=CC(=O)N(CC(=O)O)C1=O)C(=O)O,7.7
7,NC(CN1CC(=O)NC1=O)C(=O)O (configuration not stated),1.7
8,N[C@@H](CC1CC(=O)NC1=O)C(=O)O (stereo in doubt; 5b),1.3
9,N[C@@H](Cn1oc(=O)[nH]c1=O)C(=O)O [QUISQUALATE],1.3
